Results: ChEMBL document CHEMBL3407426, “Synthesis and biological evaluations of novel endomorphin analogues containing α-hydroxy-β-phenylalanine (AHPBA) displaying mixed μ/δ opioid receptor agonist and δ opioid receptor antagonist activities” (Eur J Med Chem, 2015)
Where a SMILES comes first, the peptide text is derived from it. [ ]: non-standard residue; d: D form. ξ: configuration not given here. Dmt = Cc1cc(O)cc(C)c1C[C@H](N)C(=O)O; ξTiq(1-COOH) = O=C(O)C1NCCc2ccccc21; β3hF = N[C@H](CC(=O)O)Cc1ccccc1

What was measured:
[1] = target: Delta-type opioid receptor (Rattus norvegicus, UniProt P33533); assay: Displacement of [3H]DPDPE from rat cortex delta opioid receptor after 2.5 hrs by liquid scintillation counting analysis
Mu-type opioid receptor = Mu-type opioid receptor (Rattus norvegicus, UniProt P33535); assay: Displacement of [3H]DAMGO from rat cortex mu opioid receptor after 30 mins by liquid scintillation counting analysis
Method in brief: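 Rat cortex membranes prepared in 50 mM Tris pH 7.4, spun 16,500 rpm for 10 min, and incubated 30 min at 37 °C. Competition against [³H]DAMGO. Assay ended by filtration on BSA-soaked GF/B filters. Ki values are means of two experiments.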

[2] = Half life in rat brain homogenate at 10 uM; format: ADME, tissue-based
Method in brief: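 Peptide at a final 10 µM in rat brain homogenate (protein 21.2 mg/mL), incubated at 37 °C. Aliquots quenched in acetonitrile with internal standard in triplicate, centrifuged, and analysed by LC-MS/MS in MRM mode. Half-life from pseudo-first-order loss of the analyte/internal-standard ratio; mean of at least three experiments ± SEM.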

Sequence of Mu-type opioid receptor (P33535 whole entry): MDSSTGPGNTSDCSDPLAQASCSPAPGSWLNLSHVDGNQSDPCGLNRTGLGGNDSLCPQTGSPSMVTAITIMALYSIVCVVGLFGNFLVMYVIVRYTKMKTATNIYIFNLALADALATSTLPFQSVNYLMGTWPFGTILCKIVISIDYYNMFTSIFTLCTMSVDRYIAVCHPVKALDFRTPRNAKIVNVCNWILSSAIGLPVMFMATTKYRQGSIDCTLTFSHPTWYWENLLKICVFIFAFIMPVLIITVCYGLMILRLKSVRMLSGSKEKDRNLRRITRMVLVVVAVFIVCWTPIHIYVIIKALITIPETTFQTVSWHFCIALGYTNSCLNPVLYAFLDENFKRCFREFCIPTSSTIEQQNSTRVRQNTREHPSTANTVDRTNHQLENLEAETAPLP
Sequence of Delta-type opioid receptor (P33533 whole entry): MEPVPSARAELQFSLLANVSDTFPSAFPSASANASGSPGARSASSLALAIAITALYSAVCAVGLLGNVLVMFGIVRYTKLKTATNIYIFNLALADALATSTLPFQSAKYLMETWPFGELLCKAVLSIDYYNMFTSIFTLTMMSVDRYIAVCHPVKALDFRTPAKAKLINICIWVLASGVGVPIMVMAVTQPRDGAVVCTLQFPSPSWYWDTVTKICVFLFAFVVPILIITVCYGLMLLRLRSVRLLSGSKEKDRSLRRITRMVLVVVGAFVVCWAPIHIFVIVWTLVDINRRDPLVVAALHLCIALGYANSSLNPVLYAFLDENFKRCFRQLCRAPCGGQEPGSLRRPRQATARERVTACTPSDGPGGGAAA

Compound	Ki [1] [nM]	Ki (Mu-type opioid receptor) [nM]	half-life at 10 µM [2] [min]
NC(=O)[C@H](O)[C@H](Cc1ccccc1)NC(=O)[C@H](Cc1c[nH]c2ccccc12)NC(=O)[C@@H]1CCCN1C(=O)[C@@H](N)Cc1ccc(O)cc1	453	25	
NC(=O)[C@H](Cc1ccccc1)NC(=O)[C@@H](O)[C@@H](Cc1ccccc1)NC(=O)[C@@H]1CCCN1C(=O)[C@@H](N)Cc1ccc(O)cc1	593	202	
NC(=O)[C@@H](O)[C@@H](Cc1ccccc1)NC(=O)[C@H](Cc1ccccc1)NC(=O)[C@@H]1CCCN1C(=O)[C@@H](N)Cc1ccc(O)cc1		324	
NC(=O)[C@@H](O)[C@H](Cc1ccccc1)NC(=O)[C@H](Cc1c[nH]c2ccccc12)NC(=O)[C@@H]1CCCN1C(=O)[C@@H](N)Cc1ccc(O)cc1	508	10	3.57
NC(=O)C[C@H](Cc1ccccc1)NC(=O)[C@H](Cc1ccccc1)NC(=O)[C@@H]1CCCN1C(=O)[C@@H](N)Cc1ccc(O)cc1	2500	23	
NC(=O)[C@@H](O)[C@@H](Cc1ccccc1)NC(=O)[C@H](Cc1c[nH]c2ccccc12)NC(=O)[C@@H]1CCCN1C(=O)[C@@H](N)Cc1ccc(O)cc1	287	176	
NC(=O)[C@H](Cc1ccccc1)NC(=O)C[C@H](Cc1ccccc1)NC(=O)[C@@H]1CCCN1C(=O)[C@@H](N)Cc1ccc(O)cc1	385	24	
NC(=O)C[C@H](Cc1ccccc1)NC(=O)[C@H](Cc1c[nH]c2ccccc12)NC(=O)[C@@H]1CCCN1C(=O)[C@@H](N)Cc1ccc(O)cc1	4110	10	4.57
N=C(N)NCCC[C@H](NC(=O)[C@H](O)[C@H](Cc1ccccc1)NC(=O)[C@@H]1CCCN1C(=O)[C@@H](N)Cc1ccc(O)cc1)C(N)=O	483	86	
NC(=O)C(Cc1ccc(F)cc1)NC(=O)[C@H](O)[C@H](Cc1ccccc1)NC(=O)[C@@H]1CCCN1C(=O)[C@@H](N)Cc1ccc(O)cc1 (stereo not given in full)	829	207	
NC(=O)[C@H](O)[C@@H](Cc1ccccc1)NC(=O)[C@H](Cc1c[nH]c2ccccc12)NC(=O)[C@@H]1CCCN1C(=O)[C@@H](N)Cc1ccc(O)cc1	441	243	
NC(=O)[C@H](Cc1ccccc1)NC(=O)[C@H](O)[C@@H](Cc1ccccc1)NC(=O)[C@@H]1CCCN1C(=O)[C@@H](N)Cc1ccc(O)cc1	1220	2080	
Cc1cc(O)cc(C)c1C[C@H](N)C(=O)N1CCc2ccccc2C1C(=O)N[C@@H](Cc1c[nH]c2ccccc12)C(=O)N[C@H](CC(N)=O)Cc1ccccc1 (stereo partly drawn) (H-[Dmt][ξTiq(1-COOH)]W[β3hF]-NH2)	1	14	> 120
NC(=O)[C@@H](O)[C@H](Cc1ccccc1)NC(=O)[C@H](Cc1ccccc1)NC(=O)[C@@H]1CCCN1C(=O)[C@@H](N)Cc1ccc(O)cc1		17	2.3
NC(=O)[C@H](O)[C@@H](Cc1ccccc1)NC(=O)[C@H](Cc1ccccc1)NC(=O)[C@@H]1CCCN1C(=O)[C@@H](N)Cc1ccc(O)cc1		447	
NC(=O)[C@H](Cc1ccccc1)NC(=O)[C@H](O)[C@H](Cc1ccccc1)NC(=O)[C@@H]1CCCN1C(=O)[C@@H](N)Cc1ccc(O)cc1	3290	9	6.52
NC(=O)C(Cc1ccc2ccccc2c1)NC(=O)[C@H](O)[C@H](Cc1ccccc1)NC(=O)[C@@H]1CCCN1C(=O)[C@@H](N)Cc1ccc(O)cc1 (stereo not given in full)	757	39	
NC(=O)[C@H](Cc1c[nH]c2ccccc12)NC(=O)[C@H](O)[C@H](Cc1ccccc1)NC(=O)[C@@H]1CCCN1C(=O)[C@@H](N)Cc1ccc(O)cc1		13	
NC(=O)[C@H](Cc1ccccc1)NC(=O)[C@@H](O)[C@H](Cc1ccccc1)NC(=O)[C@@H]1CCCN1C(=O)[C@@H](N)Cc1ccc(O)cc1	1790	497	
NC(=O)[C@H](O)[C@H](Cc1ccccc1)NC(=O)[C@H](Cc1ccccc1)NC(=O)[C@@H]1CCCN1C(=O)[C@@H](N)Cc1ccc(O)cc1		33	
